Screens: PubChem BioAssay, several laboratories
A selection: hits, their analogues and other compounds. The true share with any hit is near 11%.
G6PDH counter – L. mesenteroides G6PDH inhibitors, counter-screen for G6PDH-coupled screening assays, biochemical, Leuconostoc mesenteroides enzyme; 0.12% of 200,000 active; glucose-6-phosphate dehydrogenase [Leuconostoc mesenteroides]; inhibition, % at 5 µM; Purified L. mesenteroides G6PDH, diaphorase/resazurin coupled fluorescence, 45 min; AID 1020, 2008
Diaph act CS – compounds boosting diaphorase resazurin reduction – biochemical, uHTS, resorufin fluorescence, counter-screen for diaphorase-coupled primary assays, primary screen; Diaphorase/resazurin coupled assay, 16 min; stronger effect = higher value; 1 = vehicle wells, 0 = NADH-free wells; activation factor at 20 µM; 0.005% of 190,000 active; AID 1229, 2008;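 active = diaphorase activity raised at least twofold by the compound at 20 µM; inactive = activation factor below 2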
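test system = bacterial diaphorase enzyme (C. kluyveri) | quantity = enzyme 0.07 U/mL final | reagent = NADH substrate 0.114 mM plus resazurin dye 0.1 mM, final | incubation = 16 min enzyme reaction, ambient temperature | buffer or medium = HEPES pH 7.4 buffer with MgCl2 and Tween 20 | signal = fluorescence of resorufin, 544 nm excitation, 590 nm emission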
L major viab – Leishmania major promastigote growth inhibition, primary screen; 9% of 200,000 active; inhibition, % at 10 µM; Leishmania major promastigotes, resazurin fluorescence viability;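 also: promastigotes grown with compound for 44 hours at 28 °C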
Diaphorase inh – diaphorase inhibitors and chemical oxidizers, primary screen, counter-screen for diaphorase-coupled primary assays, biochemical, uHTS, resorufin fluorescence | diaphorase resazurin-to-resorufin fluorescence, NADH, 16 min; bacterial (C. kluyveri) enzyme, not human | 0.69% of 190,000 active | AID 1217, 2008 | inhibition, % at 20 µM;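 active = primary screen inhibition at 20 µM above a set limit, cut at about 50% in these data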
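Test system: Clostridium kluyveri diaphorase enzyme / Quantity: diaphorase at 0.14 U/mL in enzyme working solution / Incubation: 16-min room-temperature incubation before reading / Benchmarks: NADH-free wells as positive control, DMSO-only neutral wells / Signal: resorufin fluorescence 544/590 nm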
WT yeast gro inh – growth inhibition of WT strain, primary screen, mitochondrial fusion inhibitor project, WT and mutant strains, chemical genetic. mitochondrial fusion phenotypic screen. inhibition, % at 10 µM. 2.1% of 190,000 active. AID 1362, 2008; in the data active = inhibition above about 58%; tested in S. cerevisiae
Numbers stand for hits; i = inactive; nt = no result shown. Rule as the data show it, unless noted: active = inhibition above about 50%; inactive = the rest.

SMILES	G6PDH counter	Diaph act CS	L major viab	Diaphorase inh	WT yeast gro inh
O=C(OCc1cc(=O)n2c(n1)sc1ccccc12)c1ccc(O)cc1	i	i	59	i	i
CC(=O)n1cc([C@@H]2C=C(C(=O)N3CCN(Cc4ccccc4)CC3)O[C@H](OCc3ccc(CO)cc3)C2)c2ccccc21	i	i	97.5	58.6	i
Cc1onc(-c2ccccc2Cl)c1C(=O)OCn1nnc2ccccc2c1=O	i	i	i	i	i
O=C(c1nc2ncccn2n1)N1CCN(c2ccccc2)CC1	i	i	90	i	i
O=C1C=C(Nc2ccc(Cl)cc2)CC(c2ccc(Cl)cc2)C1 (centres undefined)	i	i	56	i	68
Cc1ccc(C(=O)N/C(=C\c2ccc3c(c2)OCO3)C(=O)Nc2ccc(C(=O)O)cc2)cc1	i	i	i	i	i
CN(C)/C=C(/C#N)C(=O)c1cccc(Oc2ccc(C(C)(C)C)cc2)c1	i	i	i	i	65
Cc1c(N=C2C(=O)Nc3ccccc32)c(=O)n(-c2ccccc2)n1C	i	i	i	i	i
N#Cc1c(NC(=O)COC(=O)c2ccc(F)cc2)sc2c1CCC2	i	i	i	i	i
O=C(c1sc2ccccc2c1Cl)N(Cc1ccccc1)C1CCS(=O)(=O)C1 (centres undefined)	i	i	i	i	i
Cc1cc(C(=O)CN2C(=O)NC3(CCCc4sccc43)C2=O)c(C)n1-c1ccc(Cl)cc1 (centres undefined)	i	i	84	i	i
Cc1ccc(S(=O)(=O)c2c(N)n(-c3ccccc3)c3nc4ccccc4nc23)cc1	i	i	i	i	i
Cc1cccc(NC(=O)c2ccc(S(=O)(=O)N3CCCCC3)cc2)n1	nt	nt	nt	nt	i
Cc1noc(C)c1S(=O)(=O)N1CCC(C(=O)N(C)Cc2ccccc2)CC1	i	i	i	i	i
Cc1cc2oc(=O)cc(CN3CCN(S(=O)(=O)c4ccc5c(c4)OCCO5)CC3)c2cc1C	i	i	i	i	i
O=S(=O)(NC1CCCCC1Nc1ccccc1)c1ccccc1 (centres undefined)	i	i	i	i	i
O=C(CCl)N1c2ccccc2OCC1c1ccccc1 (centres undefined)	i	i	56.6	i	i
O=C(N/N=C/c1ccc(-c2cccc([N+](=O)[O-])c2)o1)c1ccc([N+](=O)[O-])cc1	i	i	64	i	i
O=S(=O)(Nc1nc2ccccc2nc1NCC1CCCO1)c1cccs1 (centres undefined)	i	i	i	i	i
c1ccc(C2CCC3(CC2)Oc2ccccc2C2CC(c4cccnc4)=NN23)cc1 (centres undefined)	i	i	89	i	i
c1ccc(N/N=C2\CCCc3ccccc32)nc1	i	i	i	i	65
CC(=O)c1c(C)[nH]c(C(=O)CSc2nc3ccc(C)cc3[nH]2)c1C	i	i	91.7	i	i
CCOC(=O)N1CCC(N2CCN(S(=O)(=O)c3ccc(Cl)cc3)CC2)CC1	i	i	95.4	i	i
COc1ccccc1NC(=O)Nc1nnc(CC(=O)Nc2ccccc2)s1	i	i	i	i	i
CC(=O)c1cccc(NC(=O)/C=C/c2ccc([N+](=O)[O-])s2)c1	i	i	i	i	i
SMILES	G6PDH counter	Diaph act CS	L major viab	Diaphorase inh	WT yeast gro inh
Cc1noc(C)c1N=Nc1ccccc1C(=O)O	i	i	i	i	i
Cc1noc(C)c1C(=O)Nc1ccc(F)cc1F	i	i	i	i	i
COc1cc(CN2CCCC(C(=O)c3ccc4c5c(cccc35)CC4)C2)cc(OC)c1O (centres undefined)	62	i	99	i	i
CCn1cc(/C=N/NC(=O)COc2cccc3cccnc23)c2ccccc21	i	i	60.3	i	i
O=c1c2sccc2nc(SCc2ccc([N+](=O)[O-])cc2)n1Cc1ccccn1	i	i	63	i	i
CCOc1c(OC(C)=O)ccc(/C=C2\N=C(SCC)SC2=O)c1[N+](=O)[O-]	i	i	i	i	i
O=C(Nc1ccc(N2CCCC2)cc1)c1ccc(Br)o1	i	i	i	i	i
O=[N+]([O-])c1ccc2nc(-c3ccccc3)n(OCc3ccc(Cl)cc3)c2c1	i	i	i	i	i
CCOC(=O)C1CCN(CC(O)COc2ccc(C(=O)CC)cc2)CC1 (centres undefined)	i	i	94	i	i
O=c1[nH]c2ccccc2c(O)c1O	i	i	i	72.4	i
CCOC(=O)C1(CCc2ccccc2)CCN(Cc2c(O)cccc2OC)CC1	i	i	91.4	i	i
C(=N\Nc1nc(Nc2ccccc2)nc(N2CCOCC2)n1)/c1c[nH]c2ccccc12	i	i	97	i	i
CCOC(=O)c1cc2c(=O)n3ccccc3nc2n(C(C)C)c1=NC(=O)c1c(-c2ccccc2Cl)noc1C	i	i	88	i	i
COCC1CCCN(C(=O)c2ccc(OC3CCN(Cc4ccccn4)CC3)cc2)C1 (centres undefined)	i	i	i	i	i
CC[n+]1c(/C=C(\C)OC)sc2ccccc21	i	i	i	i	i
CCCCn1c(N)c(C(=S)NC(=O)CC(C)C)c(=O)n(C)c1=O	i	i	i	59	i
O=C(Cc1ccccc1)NC1(Cc2ccc(O)cc2)CCCCC1	i	i	i	i	i
CN(C)S(=O)(=O)N1CCN(CC(O)COc2ccc(C(=O)c3ccccc3)cc2)CC1 (centres undefined)	i	i	93	i	i
Cc1ccc(NC(=S)N(CCN(C)C)Cc2cc3cc(C)cc(C)c3[nH]c2=O)cc1	i	i	79	i	i
OC(COC(c1ccccc1)c1ccccc1)CN1CCCCC1 (centres undefined)	i	i	99	i	i
O=C(CNc1cccc(C(F)(F)F)c1)N/N=C/C1CCCCC1	i	i	i	i	i
CC1CCC(C(C)C)C(OC(=O)Cn2c(-c3ccc(F)cc3)[n+](C)c3ccccc32)C1 (centres undefined)	i	i	100	i	i
Cc1ccc(S(=O)(=O)N(C)c2ccc(OCC(=O)Nc3nnc(C4CC4)s3)cc2)cc1	i	i	96	i	i
Cc1ccc(N2CCN(CC(=O)Nc3c(C(=O)C4CC4)oc4ccccc34)CC2)cc1	i	i	i	i	i
COc1ccc(N2CCN(C(=O)CCNC(=O)c3ccccc3)CC2)cc1	i	i	i	i	i
SMILES	G6PDH counter	Diaph act CS	L major viab	Diaphorase inh	WT yeast gro inh
CCOc1ccccc1/C=N/Nc1ccccc1[N+](=O)[O-]	i	i	i	i	i
O=C(CCC1CCCN(C(=O)C2=CCCCC2)C1)N1CCN(c2ccccn2)CC1 (centres undefined)	i	i	i	i	i
O=S(=O)(c1ccc(F)cc1)N1CCC(N2CCCCCC2)CC1	i	i	98.0	i	i
CC(C)c1[nH]nc2c1C(C(C)C)C(C#N)=C(N)O2 (centres undefined)	i	i	69	i	i
COc1ccc(N2CCN(C(=O)CSc3ccccc3)CC2)cc1	i	i	i	i	i
CCOC(=O)c1nc2cc3n(c(CC(C)C)c-2c1C)CC(C)=C3C	i	i	64	i	i
O=C(CCn1nnc2ccccc21)N/N=C\Cc1ccccc1	i	i	i	i	i
